From PubChem BioAssay
A number with no mark means an inactive call. Inconclusive results are not listed. The source made the active and inactive calls.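 How the source made its calls, unless noted: active means viability at or below 27.92% in each of two runs, the all-compound median minus 4 SD; inconclusive means no clear call, values can overlap the other calls; inactive means the rest.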

Tests used:
[1] = S. cerevisiae growth inhibition in permissive medium (OD615), pilot counter-assay for S. cerevisiae lifespan shortening project, permissive growth control (AID 705;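 active means growth inhibition above 25% in both replicates, a cutoff set 3 SD above the mean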); settings: OD615, 24 h, at 10 µM, hits give high values
Summary of the method: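 Material: engineered DeaD yeast; compound dosing: one dose 10 µM, DMSO 0.25% final; measure: yeast growth inhibition indicated by reduced 24 h OD615; detection: OD615 turbidity read; incubation: cells pre-grown 4 h, then 24 h compound exposure, 30 °C humidified; medium: permissive synthetic complete medium with raffinose and galactose carbon sources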

[2] = S. cerevisiae growth inhibition in restrictive medium, OD615, pilot screen, restrictive growth control, yeast lifespan reduction project (AID 706;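 active means growth inhibition above a set limit, 3 SD over mean compound inhibition, in both replicates, cut at about 43% in these data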;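 further: modified DeaD lifespan yeast strain shifted to restrictive glucose medium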); settings: OD615, 48 h, at 10 µM, hits give high values
Summary of the method: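 material = engineered S. cerevisiae DeaD strain | medium = glucose-based CSMM-D restrictive medium | times = 4 h pre-incubation, 48 h exposure at 30 °C | technique = OD615 absorbance reading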

[3] = doxorubicin toxicity protection in MRP-1 cells – H69AR cells, CellTiter-Glo, duplicate, MRP-1 activator project, pilot screen (AID 807;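 active means viability increase at or above a cutoff of the median across tested compounds plus 3 SD, cut at about 8.5% in these data, passing the limit was not always enough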;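 further: compound pretreatment 18-22 h then 72 h combined with doxorubicin; 0% = doxorubicin alone and 100% = vehicle without doxorubicin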); settings: H69AR viability with doxorubicin, CellTiter-Glo luminescence; at 10 µM; hits give high values
[4] = viability of HCT116 without oncogenic beta-catenin – human colon tumor cells, pilot screen (AID 823;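 active means cell viability at or below a set limit in both duplicate runs, the limit being the all-compound median minus 4 SD, cut at about 23% in these data, passing the limit was not always enough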;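 further: 0% = wells killed by 20 µM Hyamine and 100% = untreated DMSO cell wells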); settings: HCT116 beta-catenin knockout viability, CellTiter-Glo, 60 h; at 10 µM; hits give low values
[5] = viability of PTEN-null HCT116 cells – cell-based, HCT116 clonal line, CellTiter-Glo, pilot screen (AID 824); settings: HCT116 PTEN-deleted viability, 60 h, at 10 µM, hits give low values;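 further: 0% = 20 µM Hyamine control and 100% = vehicle cell control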
[6] = RAM pathway blockade in budding yeast – dse1pr::URA3 reporter, 5-FOA selection, pilot screen (AID 869;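 active means inhibition over a set limit, the all-compound mean plus 3 SD, in both replicate runs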;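 further: 0% = DMSO wells with no growth and 100% = 10 µM 1-NA-PP1 with full growth; RAM network block rescues cells from 5-FOA so hits raise OD615 growth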); settings: S. cerevisiae dse1pr::URA3 5-FOA growth, OD615, 2 d; at 10 µM; hits give high values; strain carries analog-sensitive mutant Cbk1 kinase
[7] = RAM signaling pathway blockade in yeast – S. cerevisiae, Pdr1DBD-CYC8 efflux-inhibited sensitized strain, primary screen (AID 1298;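 active means RAM network inhibition above 8.4% in each of two replicates, 3 SD over the compound average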;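 further: 0% = DMSO untreated cells without growth and 100% = 10 µM 1-NA-PP1 full growth; higher means more yeast growth rescued from 5-FOA killing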); settings: S. cerevisiae cbk1-as DSE1-URA3 strain, 5-FOA growth OD615, 2 d; at 50 µM; hits give high values

SMILES | growth inhibition [1] | growth inhibition [2] | viability increase [3] [%] | viability [4] | viability [5] | inhibition [6] [%] | RAM network inhibition [7] [%]
COc1ccc(N(CC(=O)NCc2ccco2)S(=O)(=O)c2c(C)nn(C)c2C)cc1 | -11% | -12.6% | -4.02 | 89.8% | 92.6% | 0.185 | 0.73
CCN(CC)C(=O)c1cc2c(=O)n3ccccc3nc2s1 | -4.75% | -3.33% | -3.66 | 93.7% | 96.2% | 1.94 | 0.68
CCOc1ccc(Cn2nnc(C(=O)NCc3ccccc3)c2N)cc1 | 2.25% | 3.87% | 2.17 | 93.2% | 85.5% | 0.395 | 3.74
CCCS(=O)(=O)NCc1cn2c(C)csc2n1 | -0.385% | 17.2% | -2.28 | 102% | 92.6% | 2.58 | 5.52
COc1ccc(S(=O)(=O)NCCSc2ccc(C)cc2)cc1OC | 1.08% | 1.66% | -2.26 | 85.8% | 86.1% | 1.18 | 2.65
Cc1ccc(CNC(=O)CN(C)S(=O)(=O)c2cccc3cccnc23)cc1 | -2.75% | 6.15% | -1.21 | 99.4% | 92.9% | 2.25 | -1.33
CCCn1c(C(O)c2ccc3c(c2)OCO3)nc2ccccc21 (configuration not stated) | 1.37% | -13.8% | 0.23 | 100% | 102% | 2.31 | 0.88
Cc1ccc(CC(=O)N2CCC(c3nc4c(nnn4Cc4ccccc4)c(=O)[nH]3)CC2)cc1 | -10.5% | -7.38% | -1.07 | 76.9% | 78.9% | 0.71 | 3
O=C(O)CCCC(=O)N1CCN(c2cccc(Cl)c2)CC1 | -2.97% | -1.71% | -1.22 | 95.2% | 86.2% | 2.33 | 4.6
CC(=O)C1C(c2ccccc2Cl)NC(=O)NC1(O)C(F)(F)F (configuration not stated) | -3.3% | -12.1% | -0.31 | 112% | 102% | 1.93 | -0.82
COC(=O)c1ccccc1NC(=O)c1c(O)c2c([nH]c1=O)CCCC2 | -23.1% | -12.7% | -5.62 | 88.3% | 93% | 1.71 | 1.65
CCSc1nc2ccccc2n1S(=O)(=O)c1ccccc1 | -13.9% | -20.8% | -0.8 | 101% | 100% | 0.395 | 1.37
CCOc1ccc2[nH]c(C)c(CN3CCOCC3)c(=O)c2c1 | 0.82% | -5.17% | -1.13 | 96.5% | 99% | 1.96 | 2.56
O=C(CN1CCOc2ccccc21)NC1CC1 | -8.82% | 8.71% | -3.71 | 88.1% | 98.8% | 1.16 | -0.26
CNC(=O)c1ccsc1NC(=O)c1ccc(Cl)s1 | -0.67% | 14.4% | -3.2 | 103% | 85.6% | 1.08 | 2.36
COc1ccc(CCNC(=O)c2cnccn2)cc1 | -10.1% | -2.55% | 0.3 | 102% | 87.2% | 3.53 | 2.5
CCCSC1=C(C#N)C(c2ccc(Cl)cc2Cl)CC(=O)N1 (configuration not stated) | 3.83% | 24% | -1.42 | 83.5% | 79.4% | 1.54 | 3.58
CC(=O)c1cc(Cc2csc(C(C)=O)c2)cs1 | -9.93% | -5.34% | -2.14 | 100% | 100% | 1.38 | 3.88

SMILES | growth inhibition [1] | growth inhibition [2] | viability increase [3] [%] | viability [4] | viability [5] | inhibition [6] [%] | RAM network inhibition [7] [%]
N=c1c2c(n(Cc3ccc(F)cc3)c3c1CCC3)CCC2 | -12.2% | -14.7% | -0.55 | 34.5% | 38.9% | 0.8 | 0.77
O=C(Nc1ccc(Cl)cc1)C1CC2CCCC(C1)C2=O (configuration not stated) | -7.49% | -3.51% | 0.77 | 97.2% | 99.2% | 0.77 | 4.61
COc1cc(C(=O)Nc2cc(C)c(OCC(=O)N3CCOCC3)c(C)c2)cc(OC)c1OC | -2.29% | 1.77% | -2.98 | 88.8% | 90.4% | 1.64 | 4.86
CCOc1ccccc1NC(=O)c1c(NC(=O)CNCc2ccco2)sc2c1CCC2 | 7.42% | -15.1% | -6.75 | 76.7% | 55.5% | 1.43 | 8.57
Cn1c(NC(=O)c2ccccc2)cc(=O)n(C)c1=O | -19% | -9.99% | -1.36 | 100% | 93.8% | 1.12 | 1.26
CCOC(=O)N1CCN(C(=O)c2oc3ccc(S(=O)(=O)N4CCCCCC4)cc3c2C)CC1 | -9.38% | -0.595% | -4.29 | 59.3% | 71.1% | -0.805 | 1.63
O=C(O)c1ccc(N2CCCCCC2)c(N2C(=O)c3ccccc3C2=O)c1 | -18% | 4.7% | -0.78 | 108% | 98.2% | 0.945 | 3.42
O=C(NC1=NCCS1)C1CC2CCC1C2 (configuration not stated) | 7.66% | 6.69% | -2.34 | 99.1% | 97.1% | 1.96 | 3.02
CCN=C(NCC)SC1CC(=O)N(c2cccc(OC)c2)C1=O (configuration not stated) | 5.98% | 1.56% | -1.43 | 101% | 94.6% | 0.04 | 7.47
COc1ccc(-c2cc(N)n(S(=O)(=O)Cc3ccccc3)n2)c(OC)c1 | -2.75% | -12.7% | 0.27 | 101% | 96.8% | 2.42 | 5.13
CCc1cccc(Nc2cc(C)nc3nc(C)nn23)c1 | -14.3% | -3.76% | -3.25 | 96.7% | 88.3% | 2.72 | 2.83
CN1CCN(Cc2c(O)ccc3occ(C(=O)c4ccccc4)c23)CC1 | -13% | -16.2% | -4 | 73% | 79% | 1.56 | 7.8
O=C(C1CCN(S(=O)(=O)c2cccc3cccnc23)CC1)N1CCN(c2ccccc2)CC1 | 1.1% | 16.9% | -3.27 | 87.7% | 83.8% | 1.76 | 6.12
Cc1ccc(C)c(NC(=O)CSc2nc3c(c(=O)n2C)SC(C)C3)c1 (configuration not stated) | -3.99% | -8.3% | -3.24 | 83.2% | 90.8% | 0.5 | 3.86
O=C(Nc1nc(-c2ccccn2)cs1)C1COc2ccccc2O1 (configuration not stated) | 84.5% (active) | 96.9% (active) | -0.68 | 10.3% (active) | 11.5% (active) | 0.255 | -2.19
CC(=O)c1ccc(OCC(O)CN2CCC(C)CC2)cc1 (configuration not stated) | -0.26% | 9.25% | -0.16 | 101% | 101% | 0.54 | -2.94
CCCn1c(CNS(=O)(=O)c2ccc(C)cc2)nc2ccccc21 | -7.5% | 7.18% | -2.43 | 83.6% | 85.2% | 0.135 | 0.52
CCOC(=O)C1=C(C)S/C(=C\N(C)C)C1=O | -8.63% | -1.29% | -0.78 | 98.6% | 90.3% | -0.055 | -2.3
